From ChEMBL document CHEMBL1121509, “Metabolic N-hydroxylation. Use of substituent variation to modulate the in vitro bioactivation of 4-acetamidostilbenes” (J Med Chem, 1980)

Columns and labels:
Format in all cases: ADME
Settings in all cases: microsomes
[1] = Selectivity ratio of Vmax and Km for microsomal oxidation (hydroxamic acid metabolite)
Method in brief: (§1)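 V/K computed as Vmax/Km, an apparent first-order rate constant […], from Wilkinson-fitted kinetic constants of 10-min, 37 °C liver microsomal incubations with NADPH-generating system and paraoxon; metabolites quantified by TLC and dual-label (¹⁴C/³H) radiochemical assay.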

[2] = Compound was evaluated for the kinetic constant (Vmax) for the microsomal oxidation (hydroxamic acid metabolite)
[3] = Compound was evaluated for the apparent kinetic constant (Km) for the microsomal oxidation (hydroxamic acid metabolite)
[4] = Selectivity ratio of Vmax and Km for microsomal oxidation; method in brief: as §1
[5] = Compound was evaluated for the apparent kinetic constant (Km) for the microsomal oxidation (hydroxymethyl metabolite)
[6] = Compound was evaluated for the kinetic constant (Vmax) for the microsomal oxidation (hydroxymethyl metabolite); Values are pmol(1/mg of microsomal protein)min
[7] = Compound was evaluated for the kinetic constant (Vmax) for the microsomal oxidation (4'-hydroxy metabolite); Values are pmol(1/mg of microsomal protein)min
[8] = Compound was evaluated for the apparent kinetic constant (Km) for the microsomal oxidation (4'-hydroxy metabolite)
[9] = Selectivity ratio of Vmax and Km for microsomal oxidation (4'-hydroxy metabolite); method in brief: as §1
[10] = Compound was evaluated for the kinetic constant (Vmax) for the microsomal oxidation (hydroxamic acid metabolite); Values are pmol(1/mg of microsomal protein)min; parameters: unit: pmol/min/mg protein
[11] = Selectivity ratio of Vmax and Km for microsomal oxidation (glycolamide metabolite); method in brief: as §1
[12] = Compound was evaluated for the apparent kinetic constant (Km) for the microsomal oxidation (glycolamide metabolite)
[13] = Compound was evaluated for the kinetic constant (Vmax) for the microsomal oxidation (glycolamide metabolite); Values are pmol(1/mg of microsomal protein)min
[14] = Compound was evaluated for the apparent kinetic constant (Km) for the microsomal oxidation (omega-1 hydroxy metabolite)
[15] = Compound was evaluated for the kinetic constant (Vmax) for the microsomal oxidation (omega-1 hydroxy metabolite); Values are pmol(1/mg of microsomal protein)min
[16] = Selectivity ratio of Vmax and Km for microsomal oxidation (omega-1 hydroxy metabolite); method in brief: as §1

Structure (SMILES) | Ratio [1] | Km [3] | Ratio [4] | Vmax [10] | other results
CC(=O)Nc1ccc(/C=C/c2ccc(C)cc2)cc1 | 4.05 | 60 µM |  |  | Vmax [2]: 243
CC(=O)Nc1ccc(/C=C/c2ccc(C(C)(C)C)cc2)cc1 |  |  | 12.54 |  | Km [5]: 90 µM; Vmax [6]: 1129
CC(=O)Nc1ccc(/C=C/c2ccccc2)cc1 | 0.99 | 2800 µM |  | 2767 | Vmax [7]: 467; Km [8]: 500 µM; Ratio [9]: 0.93
CC(=O)Nc1ccc(/C=C/c2ccc(Cl)cc2)cc1 | 0.03 | 3300 µM |  | 98 | Ratio [11]: 0.005; Km [12]: 3500 µM; Vmax [13]: 17
CC(=O)Nc1ccc(/C=C/c2ccc(F)cc2)cc1 | 0.03 | 2900 µM |  | 88 | Ratio [11]: 0.008; Km [12]: 3300 µM; Vmax [13]: 27
CC(=O)Nc1ccc(/C=C/c2ccc(C#N)cc2)cc1 |  | 310 µM | 2.18 | 677 | 
CC(=O)Nc1ccc(/C=C/c2ccc(Br)cc2)cc1 |  | 1900 µM | 0.24 | 457 | 
CCCCOc1ccc(/C=C/c2ccc(NC(C)=O)cc2)cc1 | 0.28 | 1200 µM |  | 330 | Km [14]: 1100 µM; Vmax [15]: 530; Ratio [16]: 0.48
